Test results taken from ChEMBL document CHEMBL4270666, “Development of Dihydrodibenzooxepine Peroxisome Proliferator-Activated Receptor (PPAR) Gamma Ligands of a Novel Binding Mode as Anticancer Agents: Effective Mimicry of Chiral Structures by Olefinic E/ Z-Isomers” (J Med Chem, 2018).
Active and inactive are the calls of the source. The calls are words filed in the database; no cut-off is given here.

Assays:
[1] = target: T1, Peroxisome proliferator-activated receptor gamma (Homo sapiens, UniProt P37231); test: Transactivation of GAL4-fused human PPARgamma transfected in HEK293BENA cells after 24 hrs by steady glo-luciferase reporter gene assay; format: cell-based
T1 sequence (P37231 whole entry): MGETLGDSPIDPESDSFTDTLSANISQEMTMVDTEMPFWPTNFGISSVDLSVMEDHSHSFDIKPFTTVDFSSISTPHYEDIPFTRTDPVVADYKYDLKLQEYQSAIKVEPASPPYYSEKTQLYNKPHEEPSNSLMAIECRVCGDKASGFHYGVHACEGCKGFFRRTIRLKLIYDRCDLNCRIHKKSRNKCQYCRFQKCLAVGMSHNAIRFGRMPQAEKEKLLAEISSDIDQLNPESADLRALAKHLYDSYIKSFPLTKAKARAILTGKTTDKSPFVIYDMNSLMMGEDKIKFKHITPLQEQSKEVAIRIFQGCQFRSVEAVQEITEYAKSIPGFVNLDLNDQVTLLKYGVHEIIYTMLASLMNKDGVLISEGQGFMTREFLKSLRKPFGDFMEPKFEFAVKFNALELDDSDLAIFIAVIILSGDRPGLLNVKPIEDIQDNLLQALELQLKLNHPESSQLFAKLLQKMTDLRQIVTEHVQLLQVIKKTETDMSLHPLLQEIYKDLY

[2] = target: T2, Peroxisome proliferator-activated receptor gamma (Homo sapiens) (UniProt P37231); test: Agonist activity at PPARgamma in human MKN45 cells assessed as cell differentiation at 30 nM after 5 days by Hoechst 33342 staining-based assay relative to control
T2 sequence (whole entry): T1 sequence (P37231 whole entry)
Outline: (§1)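 MKN45 cells grown in RPMI1640 with 10% FBS, penicillin/streptomycin, 37 °C, 5% CO2; seeded 2500 cells/well, exposed to compound (1-1000 nM, N = 3 per concentration) for 5 days. Hoechst 33342 nuclear stain, imaged; nuclear areas above 1,015.58 μm2 counted as aggregated clusters; aggregated-cluster area over total cell area gives aggregation rate, normalized to a reference agonist's maximum; EC50 at half-maximal activity.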

[3] = target: T2, Peroxisome proliferator-activated receptor gamma (Homo sapiens); test: Transactivation of PPARgamma in human MKN45 cells assessed as increase in angptl4 gene expression at 10 to 100 nM after 72 hrs by quantitative PCR analysis; format: cell-based
Outline: (§2)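 MKN45 cells treated with compound for 72 h (N = 3 per concentration); cells washed in cold PBS, total RNA isolated, transcript levels measured by quantitative PCR and corrected to GAPDH; fold-induction expressed relative to control/baseline.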

[4] = target: T2, Peroxisome proliferator-activated receptor gamma (Homo sapiens); test: Transactivation of PPARgamma in human MKN45 cells assessed as increase in adfp gene expression at 10 to 100 nM after 72 hrs by quantitative PCR analysis; format: cell-based; outline: as §2
[5] = target: T2, Peroxisome proliferator-activated receptor gamma (Homo sapiens); test: Agonist activity at PPARgamma in human MKN45 cells assessed as cell differentiation at 100 nM after 5 days by Hoechst 33342 staining-based assay; outline: as §1
[6] = target: T2, Peroxisome proliferator-activated receptor gamma (Homo sapiens); test: Transactivation of PPARgamma in human MKN45 cells assessed as decrease in vimentin gene expression at 10 to 100 nM after 72 hrs by quantitative PCR analysis; format: cell-based; outline: as §2
[7] = target: T1, Peroxisome proliferator-activated receptor gamma; test: Transactivation of PPARgamma (unknown origin) transfected in human DRO cells after 24 hrs by dual luciferase reporter gene assay; format: cell-based
[8] = Inhibition of cologenic growth of human DRO cells at 1 nM after 2 weeks by soft agar assay relative to control; format: functional; details: 336 h
Mus musculus = organism: Mus musculus; test: Antidiabetic activity in db/db diabetic mouse model assessed as reduction in blood glucose levels relative to vehicle-treated control; format: functional; set-up: scale not given: the % may be the effect or the level left

EC50 [1] [nM]	SMILES	further results
593	CCCc1nc(-c2ccncc2)cn1Cc1ccc2c(c1)COc1ccccc1/C2=C(\C)c1noc(=O)[nH]1	
2.7	CCCc1nc2ccccc2n1Cc1ccc2c(c1)COc1ccccc1/C2=C(\C)c1noc(=O)[nH]1	
166	CCCc1nc2c(NS(C)(=O)=O)cccc2n1Cc1ccc2c(c1)COc1ccccc1/C2=C(\C)c1noc(=O)[nH]1	
163	CCCCCS(=O)(=O)NC(=O)c1ccc2nc(C)n(Cc3ccc(Cl)cc3Cl)c2c1 [ATX08-001]	
33	CCCc1nc2c(CO)cccc2n1Cc1ccc2c(c1)COc1ccccc1/C2=C(\C)c1noc(=O)[nH]1	
151	CCCc1nc(-c2ccccc2)cn1Cc1ccc2c(c1)COc1ccccc1/C2=C(\C)c1noc(=O)[nH]1	
177	CCc1nc2c(C)cc(C)nc2n1Cc1ccc2c(c1)CCc1ccccc1/C2=C(\C)c1noc(=O)[nH]1	
	CCCc1nc2c(C)cccc2n1Cc1ccc2c(c1)COc1ccccc1/C2=C(\C)c1noc(=O)[nH]1	Activity [2]: 94%; Activity [3]: Active; Activity [4]: Active; Activity [5]: Active; Activity [6]: Active
	Cc1cc(Oc2ccc3nc(COc4ccc(CC5SC(=O)NC5=O)cc4)n(C)c3c2)cc(C)c1N (configuration not stated) [EFATUTAZONE]	EC50 [7]: 1 nM; inhibition at 0.001 µM [8]: 63%
57	CCCc1nc2c(C(=O)NCCO)cccc2n1Cc1ccc2c(c1)COc1ccccc1/C2=C(\C)c1noc(=O)[nH]1	
	O=S(=O)(Nc1cc(Cl)c(Oc2cnc3ccccc3c2)c(Cl)c1)c1ccc(Cl)cc1Cl [INT131]	Activity (Mus musculus): 60%
84	CCc1nc2c(C)cc(C)nc2n1Cc1ccc2c(c1)COc1ccccc1/C2=C(\C)c1noc(=O)[nH]1	
